Reference: ChEMBL document CHEMBL1949516, “Synthesis and antimycobacterial evaluation of N-substituted 3-aminopyrazine-2,5-dicarbonitriles” (Bioorg Med Chem Lett, 2012)
Values after ≈ are worked out from the molar mass of the structure shown.

Assays:
Mycobacterium avium [1] = assay: Antimycobacterial activity against Mycobacterium avium CNCTC My 80/72 after 14 days by microdilution panel method; assay type: functional; conditions: CNCTC My 80/72, 336 h
Method in brief: (§1)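 Compounds dissolved in DMSO, diluted in Šula's semisynthetic medium in microdilution panels. Cultures grown in Šula's medium, pH 5.5, 37 °C. After 14 days incubation, activity read visually as MIC (µg/mL), also converted to µmol/L. Pyrazinamide run as standard.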

Mycobacterium kansasii = assay: Antimycobacterial activity against Mycobacterium kansasii CNCTC My 235/80 after 6 days by microdilution panel method; assay type: functional; conditions: CNCTC My 235/80, 144 h
Method in brief: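 Microdilution panel; compounds dissolved in DMSO and diluted with Šula's semisynthetic medium. Cultures grown in Šula's semisynthetic medium, pH 5.5, 37 °C. After 6 days of incubation, MIC (µg/mL) read visually. MICs also converted to molar units (µmol/L). PZA run as standard.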

[2] = system: Mycobacterium tuberculosis; assay: Antimycobacterial activity against Mycobacterium tuberculosis H37Rv CNCTC My 331/88 after 14 days by microdilution panel method; assay type: functional; conditions: H37Rv CNCTC My 331/88, 336 h; method in brief: as §1
Mycobacterium avium [3] = assay: Antimycobacterial activity against Mycobacterium avium CNCTC My 152/73 after 14 days by microdilution panel method; assay type: functional; conditions: CNCTC My 152/73, 336 h; method in brief: as §1
[4] = Partition coefficient, log k of the compound; assay type: physicochemical; conditions: octanol/water
Method in brief: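 Capacity factor k measured by isocratic RP-HPLC on an end-capped non-polar C18 column, with methanol as organic modifier in the mobile phase. Value given as log k and used as a lipophilicity index converted to the logP scale.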

[5] = Aqueous solubility of the compound; assay type: physicochemical; conditions: buffer

| SMILES | MIC (Mycobacterium avium [1]) [µg/mL] | MIC (Mycobacterium kansasii) [µg/mL] | MIC [2] [µg/mL] | MIC (Mycobacterium avium [3]) [µg/mL] | log K [4] | solubility [5] |
| --- | --- | --- | --- | --- | --- | --- |
| CCN(CC)c1nc(C#N)cnc1C#N | > 200 | 100 (≈ 497 µM) | 100 (≈ 497 µM) | > 200 | 0.6685 |  |
| N#Cc1cnc(C#N)c(N2CCOCC2)n1 | > 200 | 200 (≈ 929 µM) | 200 (≈ 929 µM) | > 200 | 0.583 |  |
| CCNc1nc(C#N)cnc1C#N | > 200 | 200 (≈ 1150 µM) | 100 (≈ 577 µM) | > 200 | 0.6146 |  |
| CCCCCCCCNc1nc(C#N)cnc1C#N | > 200 | 100 (≈ 389 µM) | 25 (≈ 97.1 µM) | > 200 | 1.1953 |  |
| N#Cc1cnc(C#N)c(NC2CCCCCC2)n1 | > 200 | > 200 | > 200 | > 200 | 0.8789 | Insoluble |
| CCCCNc1nc(C#N)cnc1C#N | 100 (≈ 497 µM) | 100 (≈ 497 µM) | 100 (≈ 497 µM) | 100 (≈ 497 µM) | 0.7088 |  |
| NC(=O)c1cnccn1 [PYRAZINAMIDE] | > 200 | > 200 | 12.5 (≈ 102 µM) | > 200 | 0.0514 |  |
| CCCCCNc1nc(C#N)cnc1C#N | 100 (≈ 465 µM) | 100 (≈ 465 µM) | 50 (≈ 232 µM) | 100 (≈ 465 µM) | 0.7901 |  |
| CCCCCCCNc1nc(C#N)cnc1C#N | > 200 | > 200 | 12.5 (≈ 51.4 µM) | > 200 | 1.0243 |  |
| CCCNc1nc(C#N)cnc1C#N | 200 (≈ 1070 µM) | 200 (≈ 1070 µM) | 200 (≈ 1070 µM) | 200 (≈ 1070 µM) | 0.6497 |  |
| N#Cc1cnc(C#N)c(Cl)n1 | 100 (≈ 608 µM) | > 200 | 25 (≈ 152 µM) | 100 (≈ 608 µM) | 0.5792 |  |
| CNc1nc(C#N)cnc1C#N | > 200 | 100 (≈ 628 µM) | 100 (≈ 628 µM) | > 200 | 0.5859 |  |
| CCCCCCNc1nc(C#N)cnc1C#N | 100 (≈ 436 µM) | 50 (≈ 218 µM) | 25 (≈ 109 µM) | 100 (≈ 436 µM) | 0.9133 |  |
| CN1CCN(c2nc(C#N)cnc2C#N)CC1 | > 200 | > 200 | > 200 | > 200 | 0.5946 |  |
| N#Cc1cnc(C#N)c(NC2CCCCC2)n1 | > 200 | > 200 | > 200 | > 200 | 0.7896 | Insoluble |
| N#Cc1cnc(C#N)c(NC2CCCC2)n1 | > 200 | > 200 | > 200 | > 200 | 0.7273 | Insoluble |
